Square brackets hold non-standard residues; d marks the D form. Peptide text beside a SMILES is read from it. * marks the point of attachment. Palmitoyl = CCCCCCCCCCCCCCCC(=O)*; Myristoyl = CCCCCCCCCCCCCC(=O)*; Nle = CCCC[C@H](N)C(=O)O
System: SK-MEL-2
Experiment: Growth inhibition of SK-Mel2 melanoma cells after 48 hrs by MTT assay
Assay type: functional, cell-based, Homo sapiens
Conditions: Homo sapiens, SK-MEL-2, 48 h
Procedure, shortened: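 Cells seeded at 200-400 per well in DMEM with 10% FBS and left to attach for 24 h. The next day, inhibitor in medium at 2× was added in an equal volume, and cells were incubated 48 h in a CO2 incubator. Reference plates were read at time of addition for T0 density. MTT staining was read as absorbance at 544 nm and compared with untreated control cells.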

Row | IC50 [µM] | Compound
1 | 2.7 | CCCCCCCCCCCCCCCC(=O)NCCCC[C@H](NC(=O)[C@H](Cc1ccc(O)cc1)NC(=O)[C@H](CO)NC(=O)[C@@H](NC(=O)[C@H](CCCCN)NC(=O)CNC(=O)[C@H](CO)NC(=O)[C@H](CC(C)C)NC(=O)[C@@H]1CCCN1C(=O)[C@H](CCC(N)=O)NC(=O)[C@H](Cc1ccc(O)cc1)NC(=O)[C@@H](NC(=O)[C@@H](NC(=O)CNC(C)=O)[C@@H](C)O)[C@@H](C)O)[C@@H](C)O)C(=O)O (Ac-GTTYQPLSGKTSYK(Palmitoyl)-OH)
2 | 0.95 | CCCCCCCCCCCCCCCC(=O)NCCCC[C@H](NC(=O)[C@H](CCCNC(=N)N)NC(=O)[C@H](CC(C)C)NC(=O)[C@H](CCSC)NC(=O)[C@@H](NC(=O)[C@H](CCC(=O)O)NC(=O)[C@H](CC(N)=O)NC(=O)[C@@H](NC(=O)[C@H](CCCCN)NC(=O)[C@H](CO)NC(=O)[C@H](C)NC(=O)[C@H](C)NC(=O)[C@H](CCCCN)NC(=O)[C@H](CCC(=O)O)NC(=O)[C@H](CO)NC(=O)[C@H](CC(C)C)NC(=O)[C@H](CC(C)C)NC(=O)CNC(=O)[C@@H]1CCCN1C(=O)[C@H](Cc1c[nH]cn1)NC(=O)[C@H](CC(N)=O)NC(=O)[C@H](CO)NC(=O)[C@H](CCCCN)NC(=O)[C@@H](NC(=O)[C@H](CO)NC(=O)[C@H](Cc1ccccc1)NC(=O)[C@H](CC(C)C)NC(C)=O)[C@@H](C)CC)[C@@H](C)CC)[C@@H](C)O)C(=O)O (Ac-LFSIKSNHPGLLSEKAASKINETMLRK(Palmitoyl)-OH)
3 | > 15 | CCCC[C@H](NC(=O)[C@H](CCCNC(=N)N)NC(=O)[C@H](CCCNC(=N)N)NC(=O)[C@H](CC(N)=O)NC(=O)[C@@H]1CCCN1C(=O)[C@H](Cc1ccccc1)NC(=O)[C@H](Cc1c[nH]c2ccccc12)NC(=O)[C@@H](NC(=O)[C@H](CCCCN)NC(=O)[C@@H](NC(=O)[C@H](CCC(N)=O)NC(=O)[C@H](CCCNC(=N)N)NC(=O)[C@H](CC(C)C)NC(=O)[C@H](C)NC(=O)[C@H](CCCCN)NC(=O)[C@H](Cc1ccccc1)NC(=O)[C@H](CO)NC(=O)[C@@H](NC(=O)[C@H](Cc1cnc[nH]1)NC(=O)[C@H](Cc1c[nH]c2ccccc12)NC(=O)[C@H](C)NC(=O)[C@H](Cc1ccc(O)cc1)NC(=O)[C@@H](NC(=O)[C@H](CC(C)C)NC(C)=O)[C@@H](C)O)[C@@H](C)O)[C@@H](C)CC)[C@@H](C)CC)C(=O)N[C@@H](CCCCN)C(=O)N[C@@H](Cc1c[nH]c2ccccc12)C(=O)N[C@@H](CCCCN)C(=O)N[C@@H](CCCCN)C(=O)O (Ac-LTYAWHTSFKALRQIKIWFPNRR[Nle]KWKK-OH)
4 | 0.9 | CCCCCCCCCCCCCCCC(=O)NCCCC[C@H](NC(=O)[C@H](CCCNC(=N)N)NC(=O)[C@H](CC(C)C)NC(=O)[C@H](CCSC)NC(=O)[C@@H](NC(=O)[C@H](CCC(=O)O)NC(=O)[C@H](CC(N)=O)NC(=O)[C@@H](NC(=O)[C@H](CCCCN)NC(=O)[C@H](CO)NC(=O)[C@H](C)NC(=O)[C@H](C)NC(=O)[C@H](CCCCN)NC(=O)[C@H](CCC(=O)O)NC(=O)[C@H](CO)NC(=O)[C@H](CC(C)C)NC(=O)[C@H](CC(C)C)NC(=O)CNC(=O)[C@@H]1CCCN1C(=O)[C@H](Cc1c[nH]cn1)NC(=O)[C@H](CC(N)=O)NC(=O)[C@H](CO)NC(=O)[C@H](CCCCN)NC(=O)[C@@H](NC(=O)[C@H](CO)NC(=O)[C@H](Cc1ccccc1)NC(=O)[C@H](CC(C)C)NC(=O)[C@@H](NC(=O)[C@H](CCSC)NC(=O)[C@@H](NC(=O)CNC(=O)[C@H](CCCNC(=N)N)NC(C)=O)C(C)C)[C@@H](C)O)[C@@H](C)CC)[C@@H](C)CC)[C@@H](C)O)C(=O)O (Ac-RGVMTLFSIKSNHPGLLSEKAASKINETMLRK(Palmitoyl)-OH)
5 | 1 | CCCCCCCCCCCCCCCC(=O)NCCCC[C@H](NC(=O)[C@H](Cc1ccc(O)cc1)NC(=O)[C@H](CO)NC(=O)[C@@H](NC(=O)[C@H](CCCCN)NC(=O)CNC(=O)[C@H](CO)NC(=O)[C@H](CC(C)C)NC(=O)[C@@H]1CCCN1C(=O)[C@H](CCC(N)=O)NC(=O)[C@H](Cc1ccc(O)cc1)NC(=O)[C@@H](NC(=O)[C@@H](NC(=O)CNC(=O)[C@H](CC(C)C)NC(=O)[C@H](C)NC(=O)[C@H](CCCCN)NC(=O)[C@H](Cc1ccccc1)NC(=O)[C@H](CO)NC(=O)[C@@H](NC(=O)[C@H](Cc1cnc[nH]1)NC(=O)[C@H](Cc1c[nH]c2ccccc12)NC(=O)[C@H](C)NC(=O)[C@H](Cc1ccc(O)cc1)NC(C)=O)[C@@H](C)O)[C@@H](C)O)[C@@H](C)O)[C@@H](C)O)C(=O)O (Ac-YAWHTSFKALGTTYQPLSGKTSYK(Palmitoyl)-OH)
6 | > 15 | CCCC[C@H](NC(=O)[C@H](CCCNC(=N)N)NC(=O)[C@H](CCCNC(=N)N)NC(=O)[C@H](CC(N)=O)NC(=O)[C@@H]1CCCN1C(=O)[C@H](Cc1ccccc1)NC(=O)[C@H](Cc1c[nH]c2ccccc12)NC(=O)[C@@H](NC(=O)[C@H](CCCCN)NC(=O)[C@@H](NC(=O)[C@H](CCC(N)=O)NC(=O)[C@@H](N)CCCNC(=N)N)[C@@H](C)CC)[C@@H](C)CC)C(=O)N[C@@H](CCCCN)C(=O)N[C@@H](Cc1c[nH]c2ccccc12)C(=O)N[C@@H](CCCCN)C(=O)N[C@@H](CCCCN)C(=O)N[C@@H](CC(C)C)C(=O)N[C@H](C(=O)N[C@@H](Cc1ccc(O)cc1)C(=O)N[C@@H](C)C(=O)N[C@@H](Cc1c[nH]c2ccccc12)C(=O)N[C@@H](Cc1cnc[nH]1)C(=O)N[C@H](C(=O)N[C@@H](CO)C(=O)N[C@@H](Cc1ccccc1)C(=O)N[C@@H](CCCCN)C(=O)N[C@@H](C)C(=O)N[C@@H](CC(C)C)C(=O)O)[C@@H](C)O)[C@@H](C)O (H-RQIKIWFPNRR[Nle]KWKKLTYAWHTSFKAL-OH)
7 | 1.5 | CCCCCCCCCCCCCCCC(=O)N[C@@H](CC(C)C)C(=O)N[C@@H](Cc1ccccc1)C(=O)N[C@@H](CO)C(=O)N[C@H](C(=O)N[C@@H](CCCCN)C(=O)N[C@@H](CO)C(=O)N[C@@H](CC(N)=O)C(=O)N[C@@H](Cc1c[nH]cn1)C(=O)N1CCC[C@H]1C(=O)NCC(=O)N[C@@H](CC(C)C)C(=O)N[C@@H](CC(C)C)C(=O)N[C@@H](CO)C(=O)N[C@@H](CCC(=O)O)C(=O)N[C@@H](CCCCN)C(=O)N[C@@H](C)C(=O)N[C@@H](C)C(=O)N[C@@H](CO)C(=O)N[C@@H](CCCCN)C(=O)N[C@H](C(=O)N[C@@H](CC(N)=O)C(=O)N[C@@H](CCC(=O)O)C(=O)N[C@H](C(=O)N[C@@H](CCSC)C(=O)N[C@@H](CC(C)C)C(=O)N[C@@H](CCCNC(=N)N)C(=O)O)[C@@H](C)O)[C@@H](C)CC)[C@@H](C)CC (Palmitoyl-LFSIKSNHPGLLSEKAASKINETMLR-OH)

Further lines, the compound ahead of its results:

Row | Compound | IC50 [µM]
8 | CCCCCCCCCCCCCCCC(=O)N[C@@H](CC(C)C)C(=O)N[C@H](C(=O)N[C@@H](Cc1ccc(O)cc1)C(=O)N[C@@H](C)C(=O)N[C@@H](Cc1ccc(C(=O)c2ccccc2)cc1)C(=O)N[C@@H](Cc1cnc[nH]1)C(=O)N[C@H](C(=O)N[C@@H](CO)C(=O)N[C@@H](Cc1ccccc1)C(=O)N[C@@H](CCCCN)C(=O)N[C@@H](C)C(=O)N[C@@H](CC(C)C)C(=O)N[C@H](CCSC(=O)CCCC[C@@H]1SC[C@@H]2NC(=O)N[C@@H]21)C(=O)O)[C@@H](C)O)[C@@H](C)O | > 15
9 | CCCCCCCCCCCCCCCC(=O)NCCCC[C@H](NC(=O)[C@H](Cc1ccc(O)cc1)NC(=O)[C@H](CO)NC(=O)[C@@H](NC(=O)[C@H](CCCCN)NC(=O)CNC(=O)[C@H](CO)NC(=O)[C@H](CC(C)C)NC(=O)[C@@H]1CCCN1C(=O)[C@H](CCC(N)=O)NC(=O)[C@H](Cc1ccc(O)cc1)NC(=O)[C@@H](NC(=O)[C@@H](NC(=O)CNC(=O)[C@H](CC(C)C)NC(=O)[C@H](C)NC(=O)[C@H](CCCCN)NC(=O)[C@H](Cc1ccccc1)NC(=O)[C@H](CO)NC(=O)[C@@H](NC(=O)[C@H](Cc1cnc[nH]1)NC(=O)[C@H](Cc1c[nH]c2ccccc12)NC(=O)[C@H](C)NC(=O)[C@H](Cc1ccc(O)cc1)NC(=O)[C@@H](NC(=O)[C@H](CC(C)C)NC(C)=O)[C@@H](C)O)[C@@H](C)O)[C@@H](C)O)[C@@H](C)O)[C@@H](C)O)C(=O)O (Ac-LTYAWHTSFKALGTTYQPLSGKTSYK(Palmitoyl)-OH) | 1
10 | CCCCCCCCCCCCCC(=O)N[C@@H](CC(C)C)C(=O)N[C@H](C(=O)N[C@@H](Cc1ccc(O)cc1)C(=O)N[C@@H](C)C(=O)N[C@@H](Cc1c[nH]c2ccccc12)C(=O)N[C@@H](Cc1cnc[nH]1)C(=O)N[C@H](C(=O)N[C@@H](CO)C(=O)N[C@@H](Cc1ccccc1)C(=O)N[C@@H](CCCCN)C(=O)N[C@@H](C)C(=O)N[C@@H](CC(C)C)C(=O)O)[C@@H](C)O)[C@@H](C)O (Myristoyl-LTYAWHTSFKAL-OH) | 0.2
11 | CCCCCCCCCCCCCCCC(=O)N[C@@H](CC(C)C)C(=O)N[C@H](C(=O)N[C@@H](Cc1ccc(O)cc1)C(=O)N[C@@H](C)C(=O)N[C@@H](Cc1c[nH]c2ccccc12)C(=O)N[C@@H](Cc1cnc[nH]1)C(=O)N[C@H](C(=O)N[C@@H](CO)C(=O)N[C@@H](Cc1ccccc1)C(=O)N[C@@H](CCCCN)C(=O)O)[C@@H](C)O)[C@@H](C)O (Palmitoyl-LTYAWHTSFK-OH) | 0.06
12 | CCCCCCCCCCCCCCCC(=O)N[C@@H](CC(C)C)C(=O)N[C@H](C(=O)N[C@@H](Cc1ccc(O)cc1)C(=O)N[C@@H](C)C(=O)N[C@@H](Cc1c[nH]c2ccccc12)C(=O)N[C@@H](Cc1cnc[nH]1)C(=O)N[C@H](C(=O)N[C@@H](CO)C(=O)N[C@@H](Cc1ccccc1)C(=O)N[C@@H](CCCCN)C(=O)N[C@@H](C)C(=O)O)[C@@H](C)O)[C@@H](C)O (Palmitoyl-LTYAWHTSFKA-OH) | 0.09
13 | CCCCCCCCCCCCCCCC(=O)N[C@@H](CC(C)C)C(=O)N[C@H](C(=O)N[C@@H](Cc1ccc(O)cc1)C(=O)N[C@@H](C)C(=O)N[C@@H](Cc1c[nH]c2ccccc12)C(=O)N[C@@H](Cc1cnc[nH]1)C(=O)N[C@H](C(=O)N[C@@H](CO)C(=O)N[C@@H](Cc1ccccc1)C(=O)N[C@@H](CCCCN)C(=O)N[C@@H](C)C(=O)N[C@@H](CC(C)C)C(=O)O)[C@@H](C)O)[C@@H](C)O (Palmitoyl-LTYAWHTSFKAL-OH) | 0.08
14 | CCCCCCCCCCCCCCCC(=O)N[C@@H](CC(C)C)C(=O)N[C@H](C(=O)N[C@@H](Cc1ccc(O)cc1)C(=O)N[C@@H](C)C(=O)N[C@@H](Cc1c[nH]c2ccccc12)C(=O)N[C@@H](Cc1cnc[nH]1)C(=O)N[C@H](C(=O)N[C@@H](CO)C(=O)N[C@@H](Cc1ccccc1)C(=O)N[C@@H](CCCCN)C(=O)N[C@@H](C)C(=O)N[C@@H](CC(C)C)C(=O)NCC(=O)N[C@H](C(=O)N[C@H](C(=O)N[C@@H](Cc1ccc(O)cc1)C(=O)N[C@@H](CCC(N)=O)C(=O)N1CCC[C@H]1C(=O)O)[C@@H](C)O)[C@@H](C)O)[C@@H](C)O)[C@@H](C)O (Palmitoyl-LTYAWHTSFKALGTTYQP-OH) | 0.3

— ChEMBL document CHEMBL1148755, “Structural analogues of smoothened intracellular loops as potent inhibitors of Hedgehog pathway and cancer cell growth” (J Med Chem, 2007)
